Here are results for seven compounds from ChEMBL document CHEMBL1828520, “Anti-AIDS agents 86. Synthesis and anti-HIV evaluation of 2',3'-seco-3'-nor DCP and DCK analogues” (Eur J Med Chem, 2011).

Series [1] is described as follows: Chemical stability of the compound in 1% HCl assessed as compound remaining at 1 min by HPLC analysis. It is filed as physicochemical. The conditions noted are these: read-out: Stability. Summed up: (§1)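 Compound (1 mg) dissolved in MeOH (0.5 mL), 1% HCl (0.2 mL) added, shaken at room temperature. Remaining compound measured by reversed-phase HPLC (ODS2 column, 30% water/70% MeOH) as area % purity at the stated time.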

Series [2] can be described thus: Chemical stability of the compound in 1% HCl assessed as compound remaining at 30 min by HPLC analysis. It is filed as physicochemical. The conditions noted are these: read-out: Stability. Summed up: as §1
The subject of series [3] is Human immunodeficiency virus 1. In words: Antiviral activity against HIV1 RTMDR in human […] cells after 48 hrs by luciferase reporter gene assay. The conditions noted are these: Human immunodeficiency virus 1, RTMDR. In kind it is functional, organism-based. In outline: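 Single-round infection of TZM-bl cells with 200 TCID50 virus plus test sample in eight fourfold dilutions; 48 h incubation, then Bright Glo luciferase read. Highest tested concentration 20 μM.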
On the technique in general: In a reporter assay the amount or activity of a reporter protein is the signal.

Series [4] is described as follows: Cytotoxicity against human TZM-bl cells assessed as cell viability. It is filed as cell-based. Summed up:
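TZM-bl cells (1 × 10^5 cells/mL) exposed to various compound concentrations in parallel with the antiviral assay timing. Averaged from at least three independent experiments.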

Series [5] has as its system Human immunodeficiency virus 1. Description: Antiviral activity against HIV 1 NL4-3 infected in human TZM-bl cells after 48 hrs by luciferase reporter gene assay. In kind it is functional, organism-based. The conditions noted are these: Human immunodeficiency virus 1, NL4-3, TZM-bl. In outline: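 Single-round infection of TZM-bl cells with HIV-1 NL4-3 at 200 TCID50, in the presence of eight fourfold serial dilutions of compound. After 48 h, luciferase was read as RLU. Highest concentration tested was 20 μM.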

Series [6] in a line: Ratio of CC50 for human TZM-bl cells to EC50 for HIV 1 RTMDR infected in human TZM-bl cells.
Series [7] is described as follows: Ratio of CC50 for human TZM-bl cells to EC50 for HIV 1 NL4-3 infected in human TZM-bl cells.

Regarding `Cc1cc(=O)oc2c3c(ccc12)OC(C)(C)[C@H](OC(=O)[C@@]12CC[C@@](C)(C(=O)O1)C2(C)C)[C@@H]3OC(=O)[C@@]12CC[C@@](C)(C(=O)O1)C2(C)C`, the remaining at […] in series [1] came to 100%. The remaining at 0.5 h in series [2] was 64%.
As usually defined, the EC50 is the midpoint of the concentration-response curve. Read a low EC50 as an effect from little substance. As a reminder, the CC50 is the concentration at which the toxic effect on the cells reaches its halfway point. `CCOc1ccc2c(=O)cc(CC)oc2c1CN1CCN(C(=O)C(=O)c2cccs2)CC1`: the EC50 in series [3] is 16.9 µM; in series [5] it was above 22 µM. Moreover, the CC50 in series [4] was above 22 µM. In addition, in series [6], the “Ratio CC50/EC50” value was 1.3.
Turning to `CCOc1ccc2c(=O)cc(CC)oc2c1CN1CCN(C(=O)C(=O)c2ccccc2)CC1`, the EC50 was determined as 16.3 µM in series [3] and 16.7 µM in series [5]. In addition, the “Ratio CC50/EC50” value in series [7] is recorded as above 1.33; in series [6], above 1.37. For the same compound, in series [4], the CC50 is above 22.3 µM.
Turning to `CCOc1ccc2c(=O)cc(CC)oc2c1CN1CCN(C(=O)C(=O)c2c[nH]c3ccccc23)CC1`, the EC50 in series [3] and in series [5] was above 20.5 µM each time. In series [4], the CC50 was above 20.5 µM.
In the case of `CCc1cc(=O)c2ccc(OCc3cccc(C(=O)OC)c3)c(COC(=O)C34CCC(C)(C(=O)O3)C4(C)C)c2o1` (configuration not stated), in series [7], the “Ratio CC50/EC50” value came to 39.2. Besides, the CC50 in series [4] was above 36.5 µM. Also, in series [5], it took 0.93 µM to reach a half-maximal effect (EC50).
In the same order, the values of `CCc1cc(=O)c2ccc(OCc3cc(OC)cc(OC)c3)c(COC(=O)C34CCC(C)(C(=O)O3)C4(C)C)c2o1` (configuration not stated) are 1.64, above 36.3 µM and 22.2 µM.
With `CCc1cc(=O)c2ccc3c(c2o1)[C@@H](OC(=O)C12CCC(C)(C(=O)O1)C2(C)C)[C@@H](OC(=O)C12CCC(C)(C(=O)O1)C2(C)C)C(C)(C)O3` (some centres not stated), the EC50 came out at 0.2 µM in series [3] and 0.12 µM in series [5]. Further, the “Ratio CC50/EC50” value in series [7] is on record as 118.75; in series [6], 71.25. Further, the remaining at […] in series [1] turned out to be 100%. For the same compound, the CC50 in series [4] turned out to be 14.2 µM. Besides, the remaining at 0.5 h in series [2] is 91%.
